Results on 8 compounds are retold here after ChEMBL document CHEMBL1212770, “Molecular and biochemical characterization of the natural chromosome-encoded class A beta-lactamase from Pseudomonas luteola” (Antimicrob Agents Chemother, 2010).

Usually MIC stands for the lowest concentration found to suppress growth.

SMILES strings stand for the structures. In brackets after ≈: the same amount, converted by molar mass. Activity calls are given as the source filed them. The rule behind the calls is not given here.

Common to all, as to assay type: functional
The subject of experiment [1] is Escherichia coli. Nature of the experiment: Antimicrobial activity against Escherichia coli DH10B transfected with pBK-L3 expressing blaLUT-1 by Etest method. The following applies: K-12 DH10B.
Experiment [2] concerns Escherichia coli. Nature of the experiment: Antimicrobial activity against Escherichia coli DH10B at 2:1 ratio of compound to clavulanic acid by Etest method. The following applies: K-12 DH10B.
Experiment [3] deals with Pseudomonas luteola. Nature of the experiment: Antimicrobial activity against Pseudomonas luteola expressing blaLUT-2 to blaLUT-6 by Etest method.
Experiment [4] deals with Pseudomonas luteola. Nature of the experiment: Antimicrobial activity against Pseudomonas luteola LAM expressing blaLUT-1 by Etest method.
In experiment [5] the test system is Pseudomonas luteola. Nature of the experiment: Antimicrobial activity against Pseudomonas luteola expressing blaLUT-2 to blaLUT-6 at 2:1 ratio of compound to clavulanic acid by Etest method.
In experiment [6] the test system is Escherichia coli. Nature of the experiment: Antimicrobial activity against Escherichia coli DH10B transfected with pBK-L3 expressing blaLUT-1 at 2:1 ratio of compound to clavulanic acid by Etest method. The following applies: K-12 DH10B.
Experiment [7] relates to Escherichia coli. Nature of the experiment: Antimicrobial activity against Escherichia coli DH10B by Etest method. The following applies: K-12 DH10B.
The subject of experiment [8] is Pseudomonas luteola. Nature of the experiment: Antimicrobial activity against Pseudomonas luteola LAM expressing blaLUT-1 at 2:1 ratio of compound to clavulanic acid by Etest method.
Experiment [9] deals with Pseudomonas luteola. Nature of the experiment: Antimicrobial activity against Pseudomonas luteola by Etest method.
In experiment [10] the test system is Pseudomonas luteola. Nature of the experiment: Antimicrobial activity against Pseudomonas luteola by disk diffusion method. An outline of the steps:
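Disk diffusion panel of 32 antimicrobial drugs tested on P. luteola clinical isolates and the type strain. Isolates were identified by API-20 NE and by sequencing of PCR-amplified rrs and rpoB.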

For experiment [11], the system named is Escherichia coli. Nature of the experiment: Antimicrobial activity against Escherichia coli DH10B by Etest method in presence of 4 ug/ml Tazobactam. The following applies: K-12 DH10B.
Experiment [12] has as its system Pseudomonas luteola. Nature of the experiment: Antimicrobial activity against Pseudomonas luteola LAM expressing blaLUT-1 by Etest method in presence of 4 ug/ml Tazobactam.
The subject of experiment [13] is Pseudomonas luteola. Nature of the experiment: Antimicrobial activity against Pseudomonas luteola expressing blaLUT-2 to blaLUT-6 by Etest method in presence of 4 ug/ml Tazobactam.
In experiment [14] the test system is Escherichia coli. Nature of the experiment: Antimicrobial activity against Escherichia coli DH10B transfected with pBK-L3 expressing blaLUT-1 by Etest method in presence of 4 ug/ml Tazobactam. The following applies: K-12 DH10B.

Regarding `CC1(C)S[C@@H]2[C@H](NC(=O)[C@H](N)c3ccc(O)cc3)C(=O)N2[C@H]1C(=O)O` [AMOXICILLIN], the MIC in experiment [1] was determined as 128 µg/mL (≈ 350 µM); in experiment [2] it was 4 µg/mL; in experiment [3] it was 4 µg/mL (≈ 10.9 µM); in experiment [4] it was 4 µg/mL (≈ 10.9 µM); in [5] it was 1 µg/mL; in experiment [6], 4 µg/mL. The MIC in [7] came out at 4 µg/mL (≈ 10.9 µM); in experiment [8], 1 µg/mL.

Take `CC(=O)OCC1=C(C(=O)O)N2C(=O)[C@@H](NC(=O)Cc3cccs3)[C@H]2SC1` [CEPHALOTHIN]: the minimum inhibitory concentration (MIC) in experiment [1] is 32 µg/mL (≈ 80.7 µM); in experiment [3], 128 µg/mL (≈ 323 µM); in [4], 64 µg/mL (≈ 161 µM); in [7], 4 µg/mL (≈ 10.1 µM).

In turn, `O=C(O)c1cn(C2CC2)c2cc(N3CCNCC3)c(F)cc2c1=O` [CIPROFLOXACIN] showed an MIC in experiment [9] of 0.032 µg/mL (≈ 0.0966 µM).

For the compound `CCn1cc(C(=O)O)c(=O)c2ccc(C)nc21` [NALIDIXIC ACID], the MIC in experiment [9] worked out at 16 µg/mL (≈ 68.9 µM). The outcome in [10] was inactive.

For the compound `CO[C@@]1(NC(=O)Cc2cccs2)C(=O)N2C(C(=O)O)=C(COC(N)=O)CS[C@@H]21` [CEFOXITIN], the minimum inhibitory concentration (MIC) in experiment [1] was found to be 4 µg/mL (≈ 9.36 µM); in experiment [3], 32 µg/mL (≈ 74.9 µM); in experiment [4], 32 µg/mL (≈ 74.9 µM); in experiment [7] it was 4 µg/mL (≈ 9.36 µM).

Take `CCN1CCN(C(=O)N[C@@H](C(=O)N[C@@H]2C(=O)N3[C@@H]2SC(C)(C)[C@@H]3C(=O)O)c2ccccc2)C(=O)C1=O` [PIPERACILLIN]: the minimal inhibitory concentration (MIC) in [1] came to 8 µg/mL (≈ 15.5 µM); in [11] it was 1 µg/mL; in experiment [3], 2 µg/mL (≈ 3.86 µM); in experiment [12], 1 µg/mL; in experiment [4], 2 µg/mL (≈ 3.86 µM); in experiment [13], 1 µg/mL. In addition, the MIC stood at 1 µg/mL (≈ 1.93 µM) in [7] and 1 µg/mL in experiment [14].

Consider `CO/N=C(\C(=O)N[C@@H]1C(=O)N2C(C(=O)[O-])=C(C[N+]3(C)CCCC3)CS[C@H]12)c1csc(N)n1`, for which the MIC in experiment [1] amounted to 0.5 µg/mL (≈ 1.04 µM); in experiment [3], 1 µg/mL (≈ 2.08 µM); in experiment [4] it was 0.5 µg/mL (≈ 1.04 µM).

On to `C[C@@H](O)[C@H]1C(=O)N2C(C(=O)O)=C(SCCNC=N)C[C@H]12` [IMIPENEM ANHYDROUS], for which the minimum inhibitory concentration (MIC) in experiment [3] and in experiment [4] was 0.25 µg/mL (≈ 0.835 µM) in each case.
